Results taken from ChEMBL document CHEMBL1152161, “A facile synthesis, antibacterial, and antitubercular studies of some piperidin-4-one and tetrahydropyridine derivatives” (2008).
Values after ≈ are worked out from the molar mass of the structure shown. Active and inactive are the calls of the source. No cut-off for these calls is given here.

System: Staphylococcus aureus
Assay: Antibacterial activity against Staphylococcus aureus by broth micro dilution method
Format: functional
Conditions: not given
How it was run: (§1)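 MIC90 was found by broth microdilution following NCCLS methods. Compounds were tested up to a top concentration of […]. Linezolid and trovafloxacin served as positive controls and DMSO as the negative control.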

Compound | MIC90
CCOC(=O)C1=C(OS(=O)(=O)c2ccccc2[N+](=O)[O-])CC(c2ccccc2)N(C(=O)CCl)C1c1ccccc1 (configuration not stated) | 64 mg/L (≈ 109 µM)
CC1C(=O)C(C)C(c2ccccc2Cl)N(C(=O)Cn2cnc3ccccc32)C1c1ccccc1Cl (configuration not stated) | 64 mg/L (≈ 126 µM)
CCOC(=O)C1=C(O)CC(c2ccccc2)N(C(=O)CCl)C1c1ccccc1 (configuration not stated) | 32 mg/L (≈ 80 µM)

System: Staphylococcus aureus
Assay: Antibacterial activity against methicillin-resistant Staphylococcus aureus by broth micro dilution method
Format: functional
Conditions: not given
How it was run: (§2)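 MIC90 was determined by broth microdilution following NCCLS methods. Linezolid and trovafloxacin were run as positive controls, with DMSO as the negative control. Compounds were tested up to a top concentration of 128.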

Compound | MIC90
CCOC(=O)C1=C(O)CC(c2ccccc2)N(C(=O)CCl)C1c1ccccc1 (configuration not stated) | 64 mg/L (≈ 160 µM)

System: Staphylococcus epidermidis
Assay: Antibacterial activity against Staphylococcus epidermidis by broth micro dilution method
Format: functional
Conditions: not given
How it was run: as §2

Compound | MIC90
CCOC(=O)C1=C(O)CC(c2ccccc2)N(C(=O)CCl)C1c1ccccc1 (configuration not stated) | 64 mg/L (≈ 160 µM)

System: Staphylococcus epidermidis
Assay: Antibacterial activity against methicillin-resistant Staphylococcus epidermidis by broth micro dilution method
Format: functional
Conditions: not given
How it was run: as §2

Compound | MIC90
CC1C(=O)C(C)C(c2ccccc2Cl)N(C(=O)Cn2cnc3ccccc32)C1c1ccccc1Cl (configuration not stated) | 128 mg/L (≈ 253 µM)
CCOC(=O)C1=C(O)CC(c2ccccc2)N(C(=O)CCl)C1c1ccccc1 (configuration not stated) | 128 mg/L (≈ 320 µM)

System: Enterococcus faecalis
Assay: Antibacterial activity against Enterococcus faecalis by broth micro dilution method
Format: functional
Conditions: not given
How it was run: as §1

Compound | MIC90
CCOC(=O)C1=C(OS(=O)(=O)c2ccccc2[N+](=O)[O-])CC(c2ccccc2)N(C(=O)CCl)C1c1ccccc1 (configuration not stated) | 128 mg/L (≈ 219 µM)
CCOC(=O)C1=C(O)CC(c2ccccc2)N(C(=O)CCl)C1c1ccccc1 (configuration not stated) | 32 mg/L (≈ 80 µM)

System: Enterococcus faecalis
Assay: Antibacterial activity against vancomycin-resistant Enterococcus faecalis by broth micro dilution method
Format: functional
Conditions: not given
How it was run: as §2

Compound | MIC90
CCOC(=O)C1=C(O)CC(c2ccccc2)N(C(=O)CCl)C1c1ccccc1 (configuration not stated) | 64 mg/L (≈ 160 µM)

System: Enterococcus faecalis
Assay: Antibacterial activity against vancomycin and linezolid-resistant Enterococcus faecalis by broth micro dilution method
Format: functional
Conditions: not given
How it was run: as §2

Compound | MIC90
CCOC(=O)C1=C(O)CC(c2ccccc2)N(C(=O)CCl)C1c1ccccc1 (configuration not stated) | 32 mg/L (≈ 80 µM)

System: Enterococcus faecium
Assay: Antibacterial activity against Enterococcus faecium by broth micro dilution method
Format: functional
Conditions: not given
How it was run: as §1

Compound | MIC90
CCOC(=O)C1=C(O)CC(c2ccccc2)N(C(=O)CCl)C1c1ccccc1 (configuration not stated) | 64 mg/L (≈ 160 µM)

System: Enterococcus faecium
Assay: Antibacterial activity against vancomycin-resistant Enterococcus faecium by broth micro dilution method
Format: functional
Conditions: Enterococcus faecium
How it was run: as §2

Compound | MIC90
CCOC(=O)C1=C(OS(=O)(=O)c2ccccc2[N+](=O)[O-])CC(c2ccccc2)N(C(=O)CCl)C1c1ccccc1 (configuration not stated) | 128 mg/L (≈ 219 µM)
CCOC(=O)C1=C(O)CC(c2ccccc2)N(C(=O)CCl)C1c1ccccc1 (configuration not stated) | 16 mg/L (≈ 40 µM)

System: Staphylococcus aureus
Assay: Antibacterial activity against methicillin-resistant Staphylococcus aureus at 128 ug/mL by broth micro dilution method
Format: functional, organism-based
Conditions: not given
How it was run: as §2

Compound | Activity
CCOC(=O)C1=C(OS(=O)(=O)c2ccccc2[N+](=O)[O-])CC(c2ccccc2)N(C(=O)CCl)C1c1ccccc1 (configuration not stated) | inactive
CC1C(=O)C(C)C(c2ccccc2Cl)N(C(=O)Cn2cnc3ccccc32)C1c1ccccc1Cl (configuration not stated) | inactive

System: Staphylococcus epidermidis
Assay: Antibacterial activity against Staphylococcus epidermidis at 128 ug/mL by broth micro dilution method
Format: functional, organism-based
Conditions: not given

Compound | Activity
CCOC(=O)C1=C(OS(=O)(=O)c2ccccc2[N+](=O)[O-])CC(c2ccccc2)N(C(=O)CCl)C1c1ccccc1 (configuration not stated) | inactive
CC1C(=O)C(C)C(c2ccccc2Cl)N(C(=O)Cn2cnc3ccccc32)C1c1ccccc1Cl (configuration not stated) | inactive

System: Staphylococcus epidermidis
Assay: Antibacterial activity against methicillin-resistant Staphylococcus epidermidis at 128 ug/mL by broth micro dilution method
Format: functional, organism-based
Conditions: not given
How it was run: as §2

Compound | Activity
CCOC(=O)C1=C(OS(=O)(=O)c2ccccc2[N+](=O)[O-])CC(c2ccccc2)N(C(=O)CCl)C1c1ccccc1 (configuration not stated) | inactive

System: Enterococcus faecalis
Assay: Antibacterial activity against Enterococcus faecalis at 128 ug/mL by broth micro dilution method
Format: functional, organism-based
Conditions: not given

Compound | Activity
CC1C(=O)C(C)C(c2ccccc2Cl)N(C(=O)Cn2cnc3ccccc32)C1c1ccccc1Cl (configuration not stated) | inactive

System: Enterococcus faecalis
Assay: Antibacterial activity against vancomycin-resistant Enterococcus faecalis at 128 ug/mL by broth micro dilution method
Format: functional, organism-based
Conditions: not given
How it was run: as §2

Compound | Activity
CCOC(=O)C1=C(OS(=O)(=O)c2ccccc2[N+](=O)[O-])CC(c2ccccc2)N(C(=O)CCl)C1c1ccccc1 (configuration not stated) | inactive
CC1C(=O)C(C)C(c2ccccc2Cl)N(C(=O)Cn2cnc3ccccc32)C1c1ccccc1Cl (configuration not stated) | inactive

System: Enterococcus faecalis
Assay: Antibacterial activity against vancomycin and linezolid-resistant Enterococcus faecalis at 128 ug/mL by broth micro dilution method
Format: functional, organism-based
Conditions: not given
How it was run: as §2

Compound | Activity
CCOC(=O)C1=C(OS(=O)(=O)c2ccccc2[N+](=O)[O-])CC(c2ccccc2)N(C(=O)CCl)C1c1ccccc1 (configuration not stated) | inactive
CC1C(=O)C(C)C(c2ccccc2Cl)N(C(=O)Cn2cnc3ccccc32)C1c1ccccc1Cl (configuration not stated) | inactive

System: Enterococcus faecium
Assay: Antibacterial activity against Enterococcus faecium at 128 ug/mL by broth micro dilution method
Format: functional, organism-based
Conditions: not given

Compound | Activity
CCOC(=O)C1=C(OS(=O)(=O)c2ccccc2[N+](=O)[O-])CC(c2ccccc2)N(C(=O)CCl)C1c1ccccc1 (configuration not stated) | inactive
CC1C(=O)C(C)C(c2ccccc2Cl)N(C(=O)Cn2cnc3ccccc32)C1c1ccccc1Cl (configuration not stated) | inactive

System: Enterococcus faecium
Assay: Antibacterial activity against vancomycin-resistant Enterococcus faecium at 128 ug/mL by broth micro dilution method
Format: functional, organism-based
Conditions: not given
How it was run: as §2

Compound | Activity
CC1C(=O)C(C)C(c2ccccc2Cl)N(C(=O)Cn2cnc3ccccc32)C1c1ccccc1Cl (configuration not stated) | inactive

System: Escherichia coli
Assay: Antibacterial activity against Escherichia coli LCB0010 at 128 ug/mL by broth micro dilution method
Format: functional, organism-based
Conditions: not given

Compound | Activity
CCOC(=O)C1=C(OS(=O)(=O)c2ccccc2[N+](=O)[O-])CC(c2ccccc2)N(C(=O)CCl)C1c1ccccc1 (configuration not stated) | inactive
CC1C(=O)C(C)C(c2ccccc2Cl)N(C(=O)Cn2cnc3ccccc32)C1c1ccccc1Cl (configuration not stated) | inactive
CCOC(=O)C1=C(O)CC(c2ccccc2)N(C(=O)CCl)C1c1ccccc1 (configuration not stated) | inactive

System: Escherichia coli
Assay: Antibacterial activity against Escherichia coli LCB0011 by broth micro dilution method
Format: functional
Conditions: not given
How it was run: as §1

Compound | MIC90
CCOC(=O)C1=C(OS(=O)(=O)c2ccccc2[N+](=O)[O-])CC(c2ccccc2)N(C(=O)CCl)C1c1ccccc1 (configuration not stated) | 128 mg/L (≈ 219 µM)

System: Pseudomonas aeruginosa
Assay: Antibacterial activity against Pseudomonas aeruginosa by broth micro dilution method
Format: functional
Conditions: not given
How it was run: as §1

Compound | MIC90
CCOC(=O)C1=C(O)CC(c2ccccc2)N(C(=O)CCl)C1c1ccccc1 (configuration not stated) | 64 mg/L (≈ 160 µM)

System: Moraxella catarrhalis
Assay: Antibacterial activity against Moraxella catarrhalis by broth micro dilution method
Format: functional
Conditions: not given
How it was run: as §1

Compound | MIC90
CCOC(=O)C1=C(O)CC(c2ccccc2)N(C(=O)CCl)C1c1ccccc1 (configuration not stated) | 32 mg/L (≈ 80 µM)

System: Escherichia coli
Assay: Antibacterial activity against Escherichia coli LCB0011 at 128 ug/mL by broth micro dilution method
Format: functional, organism-based
Conditions: not given

Compound | Activity
CC1C(=O)C(C)C(c2ccccc2Cl)N(C(=O)Cn2cnc3ccccc32)C1c1ccccc1Cl (configuration not stated) | inactive
CCOC(=O)C1=C(O)CC(c2ccccc2)N(C(=O)CCl)C1c1ccccc1 (configuration not stated) | inactive

System: Escherichia coli
Assay: Antibacterial activity against Escherichia coli LCB0012 at 128 ug/mL by broth micro dilution method
Format: functional, organism-based
Conditions: not given

Compound | Activity
CCOC(=O)C1=C(OS(=O)(=O)c2ccccc2[N+](=O)[O-])CC(c2ccccc2)N(C(=O)CCl)C1c1ccccc1 (configuration not stated) | inactive
CC1C(=O)C(C)C(c2ccccc2Cl)N(C(=O)Cn2cnc3ccccc32)C1c1ccccc1Cl (configuration not stated) | inactive
CCOC(=O)C1=C(O)CC(c2ccccc2)N(C(=O)CCl)C1c1ccccc1 (configuration not stated) | inactive

System: Pseudomonas aeruginosa
Assay: Antibacterial activity against Pseudomonas aeruginosa at 128 ug/mL by broth micro dilution method
Format: functional, organism-based
Conditions: not given

Compound | Activity
CCOC(=O)C1=C(OS(=O)(=O)c2ccccc2[N+](=O)[O-])CC(c2ccccc2)N(C(=O)CCl)C1c1ccccc1 (configuration not stated) | inactive
CC1C(=O)C(C)C(c2ccccc2Cl)N(C(=O)Cn2cnc3ccccc32)C1c1ccccc1Cl (configuration not stated) | inactive

System: Klebsiella pneumoniae
Assay: Antibacterial activity against Klebsiella pneumoniae at 128 ug/mL by broth micro dilution method
Format: functional, organism-based
Conditions: not given

Compound | Activity
CCOC(=O)C1=C(OS(=O)(=O)c2ccccc2[N+](=O)[O-])CC(c2ccccc2)N(C(=O)CCl)C1c1ccccc1 (configuration not stated) | inactive
CC1C(=O)C(C)C(c2ccccc2Cl)N(C(=O)Cn2cnc3ccccc32)C1c1ccccc1Cl (configuration not stated) | inactive
CCOC(=O)C1=C(O)CC(c2ccccc2)N(C(=O)CCl)C1c1ccccc1 (configuration not stated) | inactive

System: Haemophilus influenzae
Assay: Antibacterial activity against Haemophilus influenzae at 128 ug/mL by broth micro dilution method
Format: functional, organism-based
Conditions: not given

Compound | Activity
CCOC(=O)C1=C(OS(=O)(=O)c2ccccc2[N+](=O)[O-])CC(c2ccccc2)N(C(=O)CCl)C1c1ccccc1 (configuration not stated) | inactive
CC1C(=O)C(C)C(c2ccccc2Cl)N(C(=O)Cn2cnc3ccccc32)C1c1ccccc1Cl (configuration not stated) | inactive
CCOC(=O)C1=C(O)CC(c2ccccc2)N(C(=O)CCl)C1c1ccccc1 (configuration not stated) | inactive

System: Moraxella catarrhalis
Assay: Antibacterial activity against Moraxella catarrhalis at 128 ug/mL by broth micro dilution method
Format: functional, organism-based
Conditions: not given

Compound | Activity
CCOC(=O)C1=C(OS(=O)(=O)c2ccccc2[N+](=O)[O-])CC(c2ccccc2)N(C(=O)CCl)C1c1ccccc1 (configuration not stated) | inactive
CC1C(=O)C(C)C(c2ccccc2Cl)N(C(=O)Cn2cnc3ccccc32)C1c1ccccc1Cl (configuration not stated) | inactive

System: Mycobacterium tuberculosis
Assay: Antitubercular activity against Mycobacterium tuberculosis H37Rv ATCC 27294 by radiometric respiratory technique
Format: functional
Conditions: not given

Compound | MIC
CCOC(=O)C1=C(O)CC(c2ccccc2)N(C(=O)CCl)C1c1ccccc1 (configuration not stated) | 16 mg/L (≈ 40 µM)

System: Mycobacterium tuberculosis
Assay: Antitubercular activity against Mycobacterium tuberculosis H37Rv ATCC 27294 at 256 ug/mL by radiometric respiratory technique
Format: functional, organism-based
Conditions: not given

Compound | Activity
CCOC(=O)C1=C(OS(=O)(=O)c2ccccc2[N+](=O)[O-])CC(c2ccccc2)N(C(=O)CCl)C1c1ccccc1 (configuration not stated) | inactive

System: Mycobacterium tuberculosis
Assay: Antitubercular potency, ratio of Isoniazid MIC to drug MIC against Mycobacterium tuberculosis H37Rv ATCC 27294
Format: functional
Conditions: not given

Compound | Ratio
CCOC(=O)C1=C(O)CC(c2ccccc2)N(C(=O)CCl)C1c1ccccc1 (configuration not stated) | 1.56

System: Mycobacterium tuberculosis
Assay: Antitubercular potency, ratio of Rifampicin MIC to drug MIC against Mycobacterium tuberculosis H37Rv ATCC 27294
Format: functional
Conditions: not given

Compound | Ratio
CCOC(=O)C1=C(O)CC(c2ccccc2)N(C(=O)CCl)C1c1ccccc1 (configuration not stated) | 200
